A selection: hits, their analogues and other compounds. The true share with any hit is near 1.4%.
TbMetRS inhib: Trypanosoma brucei MetRS inhibition. inhibition, % at 11.9 µM. AID 624268. hit rate 0.4% among 360,000. purified T. brucei MetRS, ATP depletion, Kinase-Glo luminescence;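 active = inhibition above a per-plate cutoff of the control wells' mean inhibition plus 3 SD, cut at about 5.5% in these data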;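 also: 0% = DMSO wells median and 100% = median of wells with control inhibitor compound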
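Material – parasite MetRS enzyme · Medium – HEPES-MgCl2-KCl buffer plus DTT, spermine, BSA, pyrophosphatase · Reagent – ATP, methionine and E. coli bulk tRNA substrates · Times – 15 min enzyme-compound preincubation, 2 h reaction, 10 min detection, 25 °C · Measured by – luminescence of leftover ATP · Evaluation – percent inhibition relative to median high and low control wells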
UCH37 inh: inhibitors of human deubiquitinating enzyme UCH37. purified proteasome/UCH37, Ub-AMC cleavage fluorescence. AID 588478. inhibition, % (concentration not given with the values). hit rate 0.33% among 330,000;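 active = mean inhibition over replicate wells above about 20%, limit read from the data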;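 also: 0% = compound-free wells with enzyme and 100% = wells lacking proteasome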
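system = Proteasome-associated human UCH37 deubiquitinase | amount = 0.15 nM proteasome as dispensed | medium = pH 7.4 Tris-HCl (50 mM) with ovalbumin, ATP-MgCl2, DTT | incubation = 30 min preincubation with enzyme, 25 min cleavage at room temperature | detection = AMC fluorescence 355/460 nm | read-out basis = percent inhibition | controls = no-proteasome and no-compound wells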
ATG4B inhibitor: blocks human ATG4B protease cleavage of LC3 substrate; Q9Y4P1; ATG4B cleavage of LC3-PLA2, NBD-HPC fluorescence, 1 h; inhibition, % at 8.33 µM; hit rate 0.51% among 340,000; AID 504462; in the data active = inhibition above about 40%
Rin1-Abl PPI inh: human Rin1-Abl interaction inhibition | TR-FRET Rin1/Abl binding, biochemical | inhibition, % at 7.35 µM | hit rate 0.4% among 360,000 | AID 588664; in the data active = inhibition above about 5%, passing the limit was not always enough
Rin1-Abl confirm: Rin1-Abl interaction inhibition confirmation; shares compounds with Rin1-Abl PPI inh; TR-FRET Rin1-Abl binding, purified proteins; inhibition, % at 7.35 µM; hit rate 49% among 1,300; AID 602124
GFP quencher: GFP fluorescence interference artifact. inhibitors/quenchers counterscreen. shares compounds with Rin1-Abl PPI inh. inhibition, % at 6.75 µM. AID 602125. hit rate 8.5% among 1,300;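 also: ABL1-eGFP fusion protein alone without its partner RIN1-SBP; 0% = protein with vehicle and 100% = wells lacking protein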
GFP quench dose: counter-screen for Rin1-Abl inhibitors: GFP quenchers, dose response | IC50, µM | GFP fluorescence interference/quenching counterscreen | shares compounds with Rin1-Abl PPI inh | 230 tested, under 10 active | AID 602182; call rule not given here;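 also: ABL1-eGFP fusion protein alone without its RIN1 binding partner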
An asterisk follows results filed as active. Rule as the data show it, unless noted: active = inhibition above about 6.5%; inactive = the rest.

How did O=C1/C(=C/c2cccs2)CCC/C1=C\c1cccs1 do in these assays?
TbMetRS inhib: 0; ATG4B inhibitor: 6; Rin1-Abl PPI inh: 2

What do the screens show for `Cc1ccc(NN=C(Cc2nc3ccccc3[nH]2)c2ccccc2)cc1`?
UCH37 inh: -19

How did O=C(COC(=O)c1ccc[nH]c1=O)NC1CC1 do in these assays?
TbMetRS inhib: 0; UCH37 inh: 0; ATG4B inhibitor: -9; Rin1-Abl PPI inh: 1

How did O=C(CSc1nnc(-c2cccnc2)o1)Nc1ccccn1 do in these assays?
TbMetRS inhib: -1; UCH37 inh: 3; ATG4B inhibitor: -1; Rin1-Abl PPI inh: 2

What do the screens show for `CCOc1c(Cl)cc(C(=O)Nc2ccccc2C(=O)O)cc1Cl`?
TbMetRS inhib: 0; UCH37 inh: 2; ATG4B inhibitor: 12; Rin1-Abl PPI inh: 13*; Rin1-Abl confirm: 19*; GFP quencher: 1; GFP quench dose: >68

What do the screens show for `COc1ccc(C(=O)CC(C#N)c2ccc3c(c2)OCO3)cc1OC` (stereo not given)?
TbMetRS inhib: 0; Rin1-Abl PPI inh: 11*; Rin1-Abl confirm: -3; GFP quencher: 0

Results for Oc1c(CN2CCOCC2)cc(COCc2ccccc2)c2cccnc12 ?
TbMetRS inhib: 0; UCH37 inh: -4; ATG4B inhibitor: -1; Rin1-Abl PPI inh: 11*; Rin1-Abl confirm: 3; GFP quencher: 1

What do the screens show for `COc1ccc(-n2c(NC(=O)c3ccco3)c(C#N)c3nc4ccccc4nc32)cc1`?
TbMetRS inhib: 1; UCH37 inh: -109; ATG4B inhibitor: 18; Rin1-Abl PPI inh: 19*; Rin1-Abl confirm: 6; GFP quencher: 3

How did Nc1c(C(=O)NCc2ccc3c(c2)OCO3)nnn1Cc1cccc(F)c1 do in these assays?
TbMetRS inhib: 0; ATG4B inhibitor: -7; Rin1-Abl PPI inh: 8.4*; Rin1-Abl confirm: 10*; GFP quencher: -2

Results for COc1ccc(F)cc1C(=O)C1CCCN(Cc2cn(C)c3ccccc23)C1 (stereo not given) ?
TbMetRS inhib: -1; UCH37 inh: 3; ATG4B inhibitor: 8; Rin1-Abl PPI inh: 9.9*; Rin1-Abl confirm: 1; GFP quencher: -2

What do the screens show for `O=C(CCNC(=O)c1ccc(Br)cc1)NCc1ccncc1`?
TbMetRS inhib: 0; UCH37 inh: 2; ATG4B inhibitor: 1; Rin1-Abl PPI inh: 10*; Rin1-Abl confirm: 3; GFP quencher: 1

Results for CC1=NN(c2ccccc2)C(=O)/C1=C/N(C)C ?
TbMetRS inhib: 0; UCH37 inh: 6; ATG4B inhibitor: -11; Rin1-Abl PPI inh: -3

How did Cc1cc(C)n(C(=O)CN2C(=O)c3ccccc3C2=O)n1 do in these assays?
TbMetRS inhib: 1; UCH37 inh: 5; ATG4B inhibitor: -13; Rin1-Abl PPI inh: 2

What do the screens show for `O=C1C=C(N2CCOCC2)c2cccc3cccc1c23`?
TbMetRS inhib: 0; Rin1-Abl PPI inh: 16*; Rin1-Abl confirm: -15; GFP quencher: 1

How did CCN(CC(O)c1cccc(O)c1)C(=O)C12CC3CC(CC(C3)C1)C2 (stereo not given) do in these assays?
TbMetRS inhib: 0; UCH37 inh: 3; ATG4B inhibitor: -8; Rin1-Abl PPI inh: 1

What do the screens show for `Cc1c(NC(=O)c2ccc(Cl)s2)c(=O)n(-c2ccccc2)n1C`?
TbMetRS inhib: 0; UCH37 inh: -1; ATG4B inhibitor: -5; Rin1-Abl PPI inh: 6.2*; Rin1-Abl confirm: -2; GFP quencher: 1

How did Cc1ccc(-c2cc(C(=O)Nc3cnn(C(C)C)c3)no2)cc1 do in these assays?
TbMetRS inhib: -1; UCH37 inh: -33; ATG4B inhibitor: -10; Rin1-Abl PPI inh: -1

How did CC(=O)Nc1cccc(C(=O)Nc2ccccc2C(=O)O)c1 do in these assays?
TbMetRS inhib: -1; UCH37 inh: 5; ATG4B inhibitor: -3; Rin1-Abl PPI inh: 17*; Rin1-Abl confirm: -2; GFP quencher: 0

How did O=C(/C=C/c1ccccc1)C1C(=O)c2ccccc2C1=O do in these assays?
TbMetRS inhib: -1; UCH37 inh: 8; ATG4B inhibitor: -13; Rin1-Abl PPI inh: -2

Results for O=C(O)c1ccc(CSc2nnc(-c3cccnc3)n2-c2ccc(Br)cc2)cc1 ?
TbMetRS inhib: -1; UCH37 inh: 5; ATG4B inhibitor: 4; Rin1-Abl PPI inh: 21*; Rin1-Abl confirm: 33*; GFP quencher: 0; GFP quench dose: >68

How did COc1ccccc1NS(=O)(=O)c1cc(NC(=O)C2CCCC2)ccc1N1CCOCC1 do in these assays?
TbMetRS inhib: -1; UCH37 inh: 2; ATG4B inhibitor: -15; Rin1-Abl PPI inh: 1

How did CCOC(=O)CSc1nc2cc(C(=O)N3CCCC3)ccc2c(=O)n1Cc1ccccc1 do in these assays?
TbMetRS inhib: -1; UCH37 inh: 0; ATG4B inhibitor: -16; Rin1-Abl PPI inh: -1

Results for Cc1ccc(-c2nc(Nc3cccc(C)c3)sc2CC(=O)O)cc1 ?
TbMetRS inhib: -1; UCH37 inh: 2; ATG4B inhibitor: -19; Rin1-Abl PPI inh: -1

How did CC(=O)Oc1ccc(/C=C2/C(=O)N(c3ccccc3)N=C2C)cc1 do in these assays?
TbMetRS inhib: 3; ATG4B inhibitor: 5; Rin1-Abl PPI inh: 11*; Rin1-Abl confirm: -2; GFP quencher: 0

How did Cc1ccc(C)c(NC(=O)C2C3C=CC(O3)C2C(=O)O)c1 (stereo not given) do in these assays?
TbMetRS inhib: -1; UCH37 inh: 1; ATG4B inhibitor: -6; Rin1-Abl PPI inh: 7.6*; Rin1-Abl confirm: 0; GFP quencher: 0

How did CN1CCN(CCC=C2c3ccccc3Sc3ccc(S(=O)(=O)N(C)C)cc32)CC1 do in these assays?
TbMetRS inhib: 0; UCH37 inh: 4; ATG4B inhibitor: -11; Rin1-Abl PPI inh: -1

Results for O=C(CCSc1nnc(-c2ccc(O)cc2)o1)N1CCOCC1 ?
TbMetRS inhib: 1; UCH37 inh: 4; ATG4B inhibitor: -7; Rin1-Abl PPI inh: 15*; Rin1-Abl confirm: 16*; GFP quencher: -1

How did CCCCOc1ccc(C(=O)N2CCN(CC(=O)Nc3ccc(C)cc3)CC2)cc1OC do in these assays?
TbMetRS inhib: 0; UCH37 inh: 1; ATG4B inhibitor: -6; Rin1-Abl PPI inh: 8.6*; Rin1-Abl confirm: 11*; GFP quencher: -1

What do the screens show for `O=C(Nc1ccc(O)cc1C(=O)O)c1cccc(Br)c1`?
TbMetRS inhib: -1; UCH37 inh: 5; ATG4B inhibitor: -6; Rin1-Abl PPI inh: 16*; Rin1-Abl confirm: 24*; GFP quencher: -1; GFP quench dose: >68

Screens (PubChem BioAssay)
